Results from PubChem BioAssay.
The source made the active and inactive calls.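 Rule for the calls, unless noted: active = viability at or under a set limit in both replicates, limit being median viability minus 3 SD (cut at about 48% in these data, passing the limit was not always enough); inconclusive = at or under the limit in just one replicate; inactive = at or above the limit in both replicates.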

Legend:
[1] = SK-BR-3 cell growth inhibitors, pilot screen, 24 h, human (AID 572;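 active = viability at or below 10% of carrier control in both of two separate runs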;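 note: compound exposure lasted between 18 and 24 h rather than exactly 24 h; 100% = carrier-treated control wells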); settings: SK-BR-3 viability, CellTiter-Glo luminescence, at 10 µM, stronger effect = lower value
[2] = HUVEC growth inhibition – cell-based, human, primary screen (AID 575;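 active = viability at or below 30% in both replicate assays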;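 note: 100% = median of untreated cell wells with 0.1% DMSO on each plate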); settings: HUVEC proliferation, CellTiter-Glo luminescence, 72 h; at 10 µM; stronger effect = lower value
How it was run: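 Material: primary human umbilical vein endothelial cells / Schedule: 72 h exposure, 37 °C, 5% CO2, 30 min RT equilibration / Signal: ATP-based CellTiter-Glo luminescent read / Read-out basis: percent of median DMSO-control luminescence / Control set: 32 DMSO-only cell-control wells (high), 32 MePR drug-control wells (low) per plate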

[3] = growth inhibitors of H69AR lung tumor, primary screen, human, duplicate replicates (AID 580); settings: H69AR lung tumor cells viability, ATP luminescence, 72 h; at 10 µM; stronger effect = lower value;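 note: 100% = mean luminescence of untreated wells and 0% = no signal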
[4] = reversal of MRP1-mediated doxorubicin resistance, pilot screen, H69AR cells, doxorubicin co-treatment (AID 601;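 active = viability loss from added drug above about 55%, and viability with drug at most 40%, in both replicates, limit read from the data, passing the limit was not always enough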); settings: CellTiter-Glo, 72 h, at 10 µM; for differential viability (reversal): stronger effect = higher value
[5] = 384-well plate pilot, post-Golgi transport modulator project, inhibition of yeast transport mutant growth (AID 636; in the data active = inhibition above about 31%); settings: absorbance 615 nm, about 18 h, stronger effect = higher value
[6] = growth suppression of yeast trafficking mutant, preliminary HTS, modulators of trafficking downstream of Golgi apparatus project, 1536-format plate, OD 615 nm (AID 637; in the data active = inhibition above about 30%); settings: yeast transport mutant growth, absorbance 615 nm, 18 h; stronger effect = higher value
[7] = H69AR cells + 2 uM doxorubicin, measured here: viability with 2 uM doxorubicin, stronger effect = lower value
[8] = H69AR cells, compound alone cytotoxicity

| SMILES | viability [1] | viability [2] | viability [3] | differential viability (reversal) ([4]; H69AR cells + 2 uM doxorubicin) | viability [4, 7] | viability [4, 8] | inhibition [5] | inhibition [6] |
| --- | --- | --- | --- | --- | --- | --- | --- | --- |
| Cc1ccn2cc(CCNC(=O)CC(C)(C)C)nc2c1 | 89% (inactive) | 113% (inactive) | 97.9% (inactive) | 9.27% (inactive) | 88.6% | 97.9% | -4.19% (inactive) | -2.36% (inactive) |
| COC(=O)C1(C)NC(c2cccs2)C2C(=O)N(c3ccccc3F)C(=O)C21 (stereo unspecified) | 80% (inactive) | 96.3% (inactive) | 99.3% (inactive) | 4.93% (inactive) | 94.4% | 99.3% | -0.27% (inactive) | -0.48% (inactive) |
| CCOC(=O)c1sc2cccc(F)c2c1N | 105% (inactive) | 80.8% (inactive) | 88.1% (inactive) | 5.58% (inactive) | 82.5% | 88.1% | -5.45% (inactive) | 6.07% (inactive) |
| COC(=O)Nc1ccc(S(=O)(=O)N2CCCCCC2)cc1 | 99% (inactive) | 93.7% (inactive) | 80.3% (inactive) | -10.7% (inactive) | 91% | 80.3% | -10.1% (inactive) | -2% (inactive) |
| Cc1ccc2nc(C3CCN(CC(=O)N4CCCCCC4)CC3)[nH]c2c1 | 84% (inactive) | 108% (inactive) | 96.3% (inactive) | -10.6% (inactive) | 107% | 96.3% | -1.1% (inactive) | 0.73% (inactive) |
| CC(Sc1nnnn1C)C(=O)Nc1ccc(Oc2ccccc2)cc1 (stereo unspecified) | 92% (inactive) | 87.8% (inactive) | 97.8% (inactive) | 11% (inactive) | 86.8% | 97.8% | -7.53% (inactive) | 0.97% (inactive) |
| Cc1cc(C)nc(SC2=CS(=O)(=O)c3ccccc32)n1 | 102% (inactive) | 73.5% (inactive) | 14.8% (active) | -7.5% (inactive) | 22.3% | 14.8% | -1.2% (inactive) | -1.27% (inactive) |
| O=C(c1ccco1)N1CCN(CC2CC3C=CC2C3)CC1 (stereo unspecified) | 91% (inactive) | 110% (inactive) | 95.8% (inactive) | 5.7% (inactive) | 90.1% | 95.8% | -1.43% (inactive) | -2.13% (inactive) |
| Cc1ccc(N2CCN(CCc3nc4cc(NS(C)(=O)=O)ccc4n3C)CC2)cc1 | 104% (inactive) | 110% (inactive) | 90.1% (inactive) | 3.72% (inactive) | 86.4% | 90.1% | -6.75% (inactive) | -5.74% (inactive) |
| CC(CCc1ccccc1)NC(=O)CSc1nc(N)cc(N)n1 (stereo unspecified) | 114% (inactive) | 96.6% (inactive) | 94.7% (inactive) | 4.75% (inactive) | 90% | 94.7% | -0.68% (inactive) | -1.45% (inactive) |
| COc1ccc2c(c1)C1(Nc3ccccc3-c3nc4ccccc4n31)C(=O)N2 (stereo unspecified) | 88% (inactive) | 57.2% (inactive) | 82.3% (inactive) | -3.61% (inactive) | 85.9% | 82.3% | -8.49% (inactive) | 4.19% (inactive) |
| COc1ccccc1NC1=NC(c2ccc(Cl)cc2)N=C(N)N1 (stereo unspecified) | 91% (inactive) | 68.2% (inactive) | 10% (active) | -30.4% (inactive) | 40.5% | 10% | -5.27% (inactive) | 0% (inactive) |
| OC(CCCN1CCC(O)(c2ccc(Cl)cc2)CC1)c1ccc(F)cc1 (stereo unspecified) | 89% (inactive) | 73.1% (inactive) | 66.1% (inactive) | -6.19% (inactive) | 72.3% | 66.1% | 2.47% (inactive) | 4.5% (inactive) |
| O=C(CN1CCC(n2nnc3ccccc32)CC1)Nc1ccc2c(c1)CCC2 | 64% (inactive) | 92% (inactive) | 89.3% (inactive) | 1.24% (inactive) | 88.1% | 89.3% | -8.63% (inactive) | 2% (inactive) |
| CCOC(=O)c1ccc(CNC(=O)C(Cc2c[nH]c3ccccc23)NC(C)=O)o1 (stereo unspecified) | 90% (inactive) | 90.3% (inactive) | 101% (inactive) | 8.63% (inactive) | 92.3% | 101% | -6.99% (inactive) | 0.36% (inactive) |
| Cc1nccn1CCCN1C(=O)OC2(CCCCC2)C1(C)O (stereo unspecified) | 90% (inactive) | 88.1% (inactive) | 98.5% (inactive) | -3.27% (inactive) | 102% | 98.5% | -7.53% (inactive) | -1.29% (inactive) |
| CCc1cccc(NC(=O)CN(C)S(=O)(=O)c2cccc3nsnc23)c1 | 92% (inactive) | 90.3% (inactive) | 91.8% (inactive) | 7.68% (inactive) | 84.1% | 91.8% | -5.68% (inactive) | -2.55% (inactive) |
| c1cc2c(cc1C1CCCN1)OCCCO2 (stereo unspecified) | 103% (inactive) | 113% (inactive) | 91.6% (inactive) | -7.94% (inactive) | 99.5% | 91.6% | -5.21% (inactive) | 2% (inactive) |
| COC(=O)C1CCN(C(=O)CN2C(=O)NC(CCc3ccccc3)C2=O)CC1 (stereo unspecified) | 119% (inactive) | 94.2% (inactive) | 91.7% (inactive) | 0.73% (inactive) | 90.9% | 91.7% | -1.92% (inactive) | 3.87% (inactive) |

| SMILES | viability [1] | viability [2] | viability [3] | differential viability (reversal) ([4]; H69AR cells + 2 uM doxorubicin) | viability [4, 7] | viability [4, 8] | inhibition [5] | inhibition [6] |
| --- | --- | --- | --- | --- | --- | --- | --- | --- |
| COc1ccccc1CN1CC(C(=O)NCc2cccnc2)CC1=O (stereo unspecified) | 134% (inactive) | 95.5% (inactive) | 91.5% (inactive) | 2.3% (inactive) | 89.2% | 91.5% | -2.99% (inactive) | 3.77% (inactive) |
| CCn1nnnc1SCC(=O)N1c2ccccc2CCc2ccccc21 | 86% (inactive) | 99.1% (inactive) | 86.7% (inactive) | -5.9% (inactive) | 92.6% | 86.7% | -9.07% (inactive) | -0.18% (inactive) |
| CCc1ccc2[nH]c(=O)c(C(c3nnnn3CC3CCCO3)N3CCN4CCCC4C3)cc2c1 (stereo unspecified) | 100% (inactive) | 109% (inactive) | 105% (inactive) | 14.1% (inactive) | 91.1% | 105% | -3.2% (inactive) | -2.55% (inactive) |
| COC(=O)CCN(C(=O)c1ccc2c(c1)OCO2)c1ccccn1 | 96% (inactive) | 93.6% (inactive) | 98.5% (inactive) | 7.88% (inactive) | 90.7% | 98.5% | -8.22% (inactive) | 0.55% (inactive) |
| C=CCn1c(SCC#N)nc2c(c1=O)C(C)(C)Cc1ccccc1-2 | 104% (inactive) | 76.2% (inactive) | 78.8% (inactive) | -6.17% (inactive) | 85% | 78.8% | -5.62% (inactive) | 3.71% (inactive) |
| NC(=O)C1(N2CCCCC2)CCN(C(=O)Nc2ccccc2C(F)(F)F)CC1 | 97% (inactive) | 105% (inactive) | 90.9% (inactive) | 4.2% (inactive) | 86.7% | 90.9% | -0.39% (inactive) | 5.08% (inactive) |
| CC(=O)OCC(=O)[C@@]1(OC(C)=O)[C@@H](C)C[C@H]2[C@@H]3C[C@H](F)C4=CC(=O)C=C[C@]4(C)[C@@]3(F)[C@@H](O)C[C@@]21C | 119% (inactive) | 102% (inactive) | 94.5% (inactive) | 5.08% (inactive) | 89.5% | 94.5% | -1.69% (inactive) | 7.33% (inactive) |
| CCN(CC)CCn1c(OC)cc(=O)[nH]c1=O | 93% (inactive) | 104% (inactive) | 101% (inactive) | 0.635% (inactive) | 99.9% | 101% | -10% (inactive) | -0.97% (inactive) |
| CC(=O)C1=C(NC(=O)c2ccccc2F)C[C@@H]2[C@H]1C2(C)C | 90% (inactive) | 99.2% (inactive) | 91.3% (inactive) | 1.76% (inactive) | 89.5% | 91.3% | -10.7% (inactive) | -3.55% (inactive) |
| O=C(CNCC1CCCO1)Nc1ccccc1-n1cccc1 (stereo unspecified) | 80% (inactive) | 106% (inactive) | 95.7% (inactive) | 5.03% (inactive) | 90.6% | 95.7% | -8.38% (inactive) | -2.36% (inactive) |
| COC(=O)c1ccccc1OCC(=O)NC1CCCCC1 | 96% (inactive) | 106% (inactive) | 90.2% (inactive) | -1.72% (inactive) | 91.9% | 90.2% | -5.21% (inactive) | -6.77% (inactive) |
| COc1ccc(-n2ncc3c(NCc4ccc5c(c4)OCO5)ncnc32)cc1 | 92.5% (inactive) | 49.8% (inactive) | 6.44% (active) | -11% (inactive) | 17.4% | 6.44% | -3.55% (inactive) | 3.71% (inactive) |
| Cc1ccc(C2=Nc3ccccc3NC(C)(c3ccc(C)o3)C2)o1 (stereo unspecified) | 95% (inactive) | 79% (inactive) | 64% (inactive) | -10.7% (inactive) | 74.7% | 64% | 3.97% (inactive) | 27.1% (inactive) |
| Cc1ccc(S(=O)(=O)N2CCN(C(=O)N3CCOCC3)C2C)cc1 (stereo unspecified) | 76% (inactive) | 103% (inactive) | 99% (inactive) | -4.24% (inactive) | 103% | 99% | -8.08% (inactive) | -2.18% (inactive) |
| O=C(NCc1ccco1)c1cc2cc3ccc(Cl)cc3nc2o1 | 90% (inactive) | 21.4% (active) | 2.59% (active) | -0.39% (inactive) | 2.98% | 2.59% | -0.65% (inactive) | 0% (inactive) |
| c1ccc(-c2cc(N3CCCCC3)ncn2)cc1 | 105% (inactive) | 101% (inactive) | 99.7% (inactive) | 9.16% (inactive) | 90.6% | 99.7% | -7.26% (inactive) | -0.32% (inactive) |
| CCOC(=O)C(C#N)C(c1cccnc1)c1c(C)[nH][nH]c1=O (stereo unspecified) | 77% (inactive) | 107% (inactive) | 105% (inactive) | 9.4% (inactive) | 95.7% | 105% | -7.43% (inactive) | 4% (inactive) |
| COc1ccc(C2C3=C(CCCC3=O)Nc3nc(SCc4ccccc4)nn32)cc1OC (stereo unspecified) | 101% (inactive) | 121% (inactive) | 74.9% (inactive) | -21% (inactive) | 96% | 74.9% | -4.46% (inactive) | 0.36% (inactive) |
